How the values were obtained:
Canis familiaris [1] = assay: Inotropic activity determined by evaluating the % change in Diastolic Blood Pressure (DBP) at a dose of 3 ug/kg administered intravenously […]; assay type: functional, Canis lupus familiaris
Method in brief: (§1)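 Mongrel dogs of either sex, 7–15 kg, anesthetized with sodium pentobarbital (30 mg/kg iv), open-chest, intubated and ventilated on room air. Compounds given intravenously. A femoral artery catheter with pressure transducer recorded SBP and DBP. dP/dtmax, right ventricular contractile force, cardiac output and heart rate were also recorded, as % change at each iv dose.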

Canis familiaris [2] = assay: Inotropic activity determined by evaluating the % change in contractile force (CF) of right ventricle at a dose of 10 ug/kg administered intravenously […]; assay type: functional, Canis lupus familiaris, Heart right ventricle; method in brief: as §1
Canis familiaris [3] = assay: Inotropic activity determined by evaluating the % change in Cardiac out put (CO)at a dose of 3 ug/kg administered intravenously […]; assay type: functional, Canis lupus familiaris; method in brief: as §1
Canis familiaris [4] = assay: Inotropic activity determined by evaluating the % change in Heart Rate (HR) at a dose of 3 ug/kg administered intravenously […]; assay type: functional, Canis lupus familiaris; method in brief: as §1
Canis familiaris [5] = assay: Inotropic activity determined by evaluating the maximum rate of rise in left ventricular pressure at a dose of 1 ug/kg administered intravenously […]; assay type: functional, Canis lupus familiaris, Muscle tissue; method in brief: as §1
Canis familiaris [6] = assay: Inotropic activity determined by evaluating the maximum rate of rise in left ventricular pressure at a dose of 10 ug/kg administered intravenously […]; assay type: functional, Canis lupus familiaris, Muscle tissue; method in brief: as §1
Canis familiaris [7] = assay: Inotropic activity determined by evaluating the % change in Cardiac out put (CO)at a dose of 1 ug/kg administered intravenously […]; assay type: functional, Canis lupus familiaris; method in brief: as §1
Canis familiaris [8] = assay: Inotropic activity determined by evaluating the % change in Cardiac out put (CO)at a dose of 10 ug/kg administered intravenously […]; assay type: functional, Canis lupus familiaris; method in brief: as §1
Canis familiaris [9] = assay: Inotropic activity determined by evaluating the % change in Systolic Blood Pressure (SBP) at a dose of 1 ug/kg administered intravenously […]; assay type: functional, Canis lupus familiaris, Muscle tissue; method in brief: as §1
Canis familiaris [10] = assay: Inotropic activity determined by evaluating the % change in Heart Rate (HR) at a dose of 1 ug/kg administered intravenously […]; assay type: functional, Canis lupus familiaris; method in brief: as §1
Canis familiaris [11] = assay: Inotropic activity determined by evaluating the maximum rate of rise in left ventricular pressure at a dose of 3 ug/kg administered intravenously […]; assay type: functional, Canis lupus familiaris, Muscle tissue; method in brief: as §1
Canis familiaris [12] = assay: Inotropic activity determined by evaluating the % change in Diastolic Blood Pressure (DBP) at a dose of 1 ug/kg administered intravenously […]; assay type: functional, Canis lupus familiaris; method in brief: as §1
Canis familiaris [13] = organism: Canis familiaris; assay: Positive inotropic in the isolated papillary muscle of the dog.; assay type: functional, Canis lupus familiaris
Method in brief: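 Right ventricular anterior papillary muscle with septum, from mongrel dogs (7–12 kg, pentobarbital 30 mg/kg iv). It was perfused at about 100 mmHg via the septal artery with blood from a heparinized donor dog and paced at 120/min (1 ms pulses, about 1.5× threshold). Isometric tension was recorded. Saline solutions were injected intra-arterially, with amrinone as reference. ED15 (15% rise in developed tension) was taken from log dose-response curves. Results are mean ± SEM (n = 7) or mean ± range (n = 2).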

Canis familiaris [14] = assay: Inotropic activity determined by evaluating the % change in Systolic Blood Pressure (SBP) at a dose of 3 ug/kg administered intravenously […]; assay type: functional, Canis lupus familiaris, Muscle tissue; method in brief: as §1
Canis familiaris [15] = assay: Inotropic activity determined by evaluating the % change in Diastolic Blood Pressure (DBP) at a dose of 10 ug/kg administered intravenously […]; assay type: functional, Canis lupus familiaris; method in brief: as §1
Canis familiaris [16] = assay: Inotropic activity determined by evaluating the % change in Heart Rate (HR) at a dose of 10 ug/kg administered intravenously […]; assay type: functional, Canis lupus familiaris; method in brief: as §1
Canis familiaris [17] = assay: Inotropic activity determined by evaluating the % change in contractile force (CF) of right ventricle at a dose of 3 ug/kg administered intravenously […]; assay type: functional, Canis lupus familiaris, Heart right ventricle; method in brief: as §1
Canis familiaris [18] = organism: Canis familiaris; assay: Positive inotropic activity determined in the […](that produced 30% increase in dose- response curves [dP/dt(max)]); assay type: functional; settings: Canis lupus familiaris
Method in brief: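 In the anesthetized open-chest dog (mongrel, 7–15 kg, pentobarbital 30 mg/kg iv, ventilated on room air), compounds were given intravenously and LV dP/dtmax was recorded. The dose giving a 30% rise in dP/dtmax was read from the dose-response curves. Results are mean ± SEM (n = 3) or mean ± range (n = 2).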

Canis familiaris [19] = assay: Inotropic activity determined by evaluating the % change in contractile force (CF) of right ventricle at a dose of 1 ug/kg administered intravenously […]; assay type: functional, Canis lupus familiaris, Heart right ventricle; method in brief: as §1
Canis familiaris [20] = assay: Inotropic activity determined by evaluating the % change in Systolic Blood Pressure (SBP) at a dose of 10 ug/kg administered intravenously […]; assay type: functional, Canis lupus familiaris; method in brief: as §1
Canis familiaris [21] = assay: Inotropic activity determined by evaluating the % change in contractile force (CF) of right ventricle at a dose of 300 ug/kg administered intravenously […]; assay type: functional, Canis lupus familiaris, Heart right ventricle; method in brief: as §1
Canis familiaris [22] = assay: Inotropic activity determined by evaluating the % change in contractile force (CF) of right ventricle at a dose of 1000 ug/kg administered intravenously […]; assay type: functional, Canis lupus familiaris, Heart right ventricle; method in brief: as §1
Canis familiaris [23] = assay: Inotropic activity determined by evaluating the % change in Heart Rate (HR) at a dose of 1000 ug/kg administered intravenously […]; assay type: functional, Canis lupus familiaris; method in brief: as §1
Canis familiaris [24] = assay: Inotropic activity determined by evaluating the maximum rate of rise in left ventricular pressure at a dose of 1000 ug/kg administered intravenously […]; assay type: functional, Canis lupus familiaris, Muscle tissue; method in brief: as §1
Canis familiaris [25] = assay: Inotropic activity determined by evaluating the % change in Cardiac out put (CO)at a dose of 300 ug/kg administered intravenously […]; assay type: functional, Canis lupus familiaris; method in brief: as §1
Canis familiaris [26] = assay: Inotropic activity determined by evaluating the % change in Diastolic Blood Pressure (DBP) at a dose of 300 ug/kg administered intravenously […]; assay type: functional, Canis lupus familiaris; method in brief: as §1
Canis familiaris [27] = assay: Inotropic activity determined by evaluating the % change in Heart Rate (HR) at a dose of 300 ug/kg administered intravenously […]; assay type: functional, Canis lupus familiaris, Muscle tissue; method in brief: as §1
Canis familiaris [28] = assay: Inotropic activity determined by evaluating the maximum rate of rise in left ventricular pressure at a dose of 300 ug/kg administered intravenously […]; assay type: functional, Canis lupus familiaris, Muscle tissue; method in brief: as §1
Canis familiaris [29] = assay: 0 Inotropic activity determined by evaluating the % change in Systolic Blood Pressure (SBP) at a dose of 1000 ug/kg administered intravenously […]; assay type: functional, Canis lupus familiaris; method in brief: as §1
Canis familiaris [30] = assay: Inotropic activity determined by evaluating the % change in Diastolic Blood Pressure (DBP) at a dose of 1000 ug/kg administered intravenously […]; assay type: functional, Canis lupus familiaris; method in brief: as §1
Canis familiaris [31] = assay: Inotropic activity determined by evaluating the % change in Systolic Blood Pressure (SBP) at a dose of 300 ug/kg administered intravenously […]; assay type: functional, Canis lupus familiaris, Muscle tissue; method in brief: as §1
Canis familiaris [32] = assay: Inotropic activity determined by evaluating the % change in Cardiac out put (CO)at a dose of 1000 ug/kg administered intravenously […]; assay type: functional, Canis lupus familiaris; method in brief: as §1

CC1CC(=O)NN=C1c1ccc(Nc2ccncc2)cc1.Cl (centres undefined)
Change of DBP (Canis familiaris [1]): -21.2% | Change of CF (Canis familiaris [2]): 61.5% | Change of CO (Canis familiaris [3]): 11.7% | Change of HR (Canis familiaris [4]): 15.8% | dP/dt (Canis familiaris [5]): 8.1% | dP/dt (Canis familiaris [6]): 58.4% | Change of CO (Canis familiaris [7]): 5.1% | Change of CO (Canis familiaris [8]): 24.5% | Change of SBP (Canis familiaris [9]): -4.7% | Change of HR (Canis familiaris [10]): 3.4% | dP/dt (Canis familiaris [11]): 19.5% | Change of DBP (Canis familiaris [12]): -7.3% | ED15 (Canis familiaris [13]): 1.5 µg | Change of SBP (Canis familiaris [14]): -14.1% | Change of DBP (Canis familiaris [15]): -31.4% | Change of HR (Canis familiaris [16]): 25.1% | Change of CF (Canis familiaris [17]): 22.7% | ED30 (Canis familiaris [18]): 4.4 µg/kg | Change of CF (Canis familiaris [19]): 7.9% | Change of SBP (Canis familiaris [20]): -23.6%

Cc1cc(O)nnc1-c1ccc(Nc2ccncc2)cc1.Cl
Change of CF (Canis familiaris [21]): -1.1% | Change of CF (Canis familiaris [22]): 10.5% | Change of HR (Canis familiaris [23]): 5.8% | dP/dt (Canis familiaris [24]): 6.2% | Change of CO (Canis familiaris [25]): 9.6% | Change of DBP (Canis familiaris [26]): -0.3% | Change of HR (Canis familiaris [27]): -1.3% | ED15 (Canis familiaris [13]): 165 µg | dP/dt (Canis familiaris [28]): -2.2% | Change of SBP (Canis familiaris [29]): 1.9% | ED30 (Canis familiaris [18]): > 1000 µg/kg | Change of DBP (Canis familiaris [30]): 1.4% | Change of SBP (Canis familiaris [31]): 0.5% | Change of CO (Canis familiaris [32]): 7.6%
